This is an account of results in ChEMBL document CHEMBL1151962, “Identification of N,1,4,4-tetramethyl-8-{[4-(4-methylpiperazin-1-yl)phenyl]amino}-4,5-dihydro-1H-pyrazolo[4,3-h]quinazoline-3-carboxamide (PHA-848125), a potent, orally available cyclin dependent kinase inhibitor” (J Med Chem, 2009).

The target in one data set is Cytochrome P450 3A4 (Homo sapiens, UniProt P08684). Put plainly: Inhibition of human CYP3A4 assessed as compound remaining by LC/MS/MS analysis. The class given is ADME. The arrangement: concentration or dose not given beside the values.
A short description of data set [1]: Cmax in fasted nu/nu mouse at 10 mg/kg, po by LC/MS/MS analysis. Also on record: dose 10 mg/kg, route oral. As to conditions: in vivo. The class given is ADME, organism-based. In a few lines:
(§1)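 Overnight-fasted male Nu/Nu mice received a single 10 mg/kg dose iv or orally, in 5% dextrose vehicle, given as the hydrochloride salt. Three mice per route. Saphenous vein blood was drawn predose and at 0.083 (iv) or 0.25 (po), 0.5, 1, 6 and 24 h. Samples were spun at 10000g for 3 min at 4 °C, and plasma was stored at -80 °C until analysis.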

The nature of data set [2]: Volume of distribution at steady state in fasted nu/nu mouse at 10 mg/kg, iv by LC/MS/MS analysis. It counts as ADME, organism-based. Also on record: dose 10 mg/kg, route intravenous. As to conditions: in vivo, read-out: Vdss. In a few lines: as §1
The nature of data set [3]: Half life in fasted nu/nu mouse at 10 mg/kg, po by LC/MS/MS analysis. The class given is ADME, organism-based. Also on record: dose 10 mg/kg, route oral. As to conditions: in vivo. In a few lines: as §1
Data set [4] is described as follows: Oral bioavailability in fasted nu/nu mouse at 10 mg/kg by LC/MS/MS analysis. As to conditions: in vivo. It counts as ADME, organism-based. In a few lines:
as §1

Data set [5] can be described thus: AUC in fasted nu/nu mouse at 10 mg/kg, po LC/MS/MS analysis. It counts as ADME, organism-based. Also on record: dose 10 mg/kg, route oral. As to conditions: plasma. In a few lines: as §1
Data set [6] can be described thus: Solubility in 5% dextrose. It counts as physicochemical.
A short description of data set [7]: Clearance in fasted nu/nu mouse at 10 mg/kg, iv by LC/MS/MS analysis. The class given is ADME, organism-based. As to conditions: in vivo. The arrangement: dose 10 mg/kg, route intravenous. In a few lines:
as §1

Data set [8] can be described thus: Half life in fasted nu/nu mouse at 10 mg/kg, iv by LC/MS/MS analysis. It counts as ADME, organism-based. Also on record: dose 10 mg/kg, route intravenous. As to conditions: in vivo. In a few lines: as §1
For a further data set, the species on record is Homo sapiens. Put plainly: Protein binding in human plasma. As to conditions: read-out: PPB (converted).
A further data set relates to A2780. Put plainly: Antiproliferative activity against human A2780 cells after 72 hrs by cell Titer_Glo assay. It counts as functional, cell-based. As to conditions: A2780, 72 h. In a few lines: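 A2780 cells were seeded at 10000–30000 cells/cm² in medium with 10% FCS. After 24 h they were treated with serial dilutions of compound, in two replicates. Cell amount was read by Cell Titer Glo 72 h after treatment. IC50 came from sigmoidal fitting.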

The target of a further data set is T1, Aurora kinase A (Homo sapiens, UniProt O14965).
T1 sequence (O14965 whole entry): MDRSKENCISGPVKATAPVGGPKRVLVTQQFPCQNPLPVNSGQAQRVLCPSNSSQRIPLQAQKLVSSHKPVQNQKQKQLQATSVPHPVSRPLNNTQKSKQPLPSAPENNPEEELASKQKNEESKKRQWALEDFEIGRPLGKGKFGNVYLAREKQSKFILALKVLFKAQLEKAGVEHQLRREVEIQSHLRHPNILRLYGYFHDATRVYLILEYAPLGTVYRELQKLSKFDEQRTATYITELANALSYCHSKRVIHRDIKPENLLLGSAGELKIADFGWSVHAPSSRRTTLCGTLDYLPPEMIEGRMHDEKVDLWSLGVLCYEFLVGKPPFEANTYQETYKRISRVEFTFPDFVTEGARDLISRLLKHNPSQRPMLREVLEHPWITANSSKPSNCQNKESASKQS
Put plainly: Inhibition of Aurora A.

The target in data set [9] is T2, Cyclin-dependent kinase 2 (Homo sapiens, UniProt P24941). Briefly: Inhibition of CDK2/Cyclin A.
A short description of data set [10]: Solubility at pH 7. It counts as physicochemical. As to conditions: buffer.
Data set [11] addresses T2, Cyclin-dependent kinase 2. Put plainly: Inhibition of CDK2 in human A2780 cells assessed as accumulation of hypophosphorylated form of retinoblastoma protein at 3 uM relative to control. It counts as cell-based. In a few lines:
(§2)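 A2780 human ovarian carcinoma cells (ECACC) were seeded at 25 000 cells/cm2 in RPMI 1640 pH 7.4 with 10% FBS and 2 mM L-glutamine, at 37 °C in 5% CO2. They were exposed 24 h later to 1 or 3 µM. Floating and adherent cells were harvested with trypsin/EDTA. Extracts were immunoblotted for hyper- and hypophosphorylated pRb and compared with untreated cells.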

For data set [12], the target named is T2, Cyclin-dependent kinase 2. Briefly: Inhibition of CDK2 in human A2780 cells assessed as accumulation of hypophosphorylated form of retinoblastoma protein at 1 uM relative to control. The class given is cell-based. In a few lines:
as §2

Data set [13] has as its target T2, Cyclin-dependent kinase 2. Put plainly: Inhibition of CDK2 in human A2780 cells assessed as reduction of hyperphosphorylated form of retinoblastoma protein at 1 uM relative to control. It counts as cell-based. In a few lines: as §2
The target of data set [14] is T2, Cyclin-dependent kinase 2. Put plainly: Inhibition of CDK2 in human A2780 cells assessed as reduction of hyperphosphorylated form of retinoblastoma protein at 3 uM relative to control. It counts as cell-based. In a few lines: as §2
For another data set, the system named is Mus musculus. Briefly: Hepatic blood flow in fasted nu/nu mouse at 10 mg/kg, iv by LC/MS/MS analysis. It counts as ADME, organism-based, Liver. Also on record: dose 10 mg/kg, route intravenous. As to conditions: in vivo.

Structures are written as SMILES. Converted amounts (≈) assume the structure as drawn. The source made the active and inactive calls.

Cytochrome P450 3A4, sequence (P08684 whole entry): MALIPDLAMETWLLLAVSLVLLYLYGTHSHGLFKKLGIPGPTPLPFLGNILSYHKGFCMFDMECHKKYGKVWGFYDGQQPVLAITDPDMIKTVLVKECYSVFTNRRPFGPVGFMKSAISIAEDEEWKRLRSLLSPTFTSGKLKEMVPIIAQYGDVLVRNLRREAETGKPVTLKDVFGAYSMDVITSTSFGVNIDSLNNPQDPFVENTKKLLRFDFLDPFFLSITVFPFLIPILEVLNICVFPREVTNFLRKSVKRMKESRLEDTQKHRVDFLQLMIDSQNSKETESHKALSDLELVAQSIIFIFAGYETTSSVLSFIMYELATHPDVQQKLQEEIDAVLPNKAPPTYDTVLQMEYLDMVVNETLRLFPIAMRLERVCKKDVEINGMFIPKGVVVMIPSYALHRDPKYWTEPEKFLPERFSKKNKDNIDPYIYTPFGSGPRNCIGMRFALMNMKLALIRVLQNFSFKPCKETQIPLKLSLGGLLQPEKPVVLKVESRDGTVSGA

For the molecule `CNC(=O)c1nn(C)c2c1C(C)(C)Cc1cnc(Nc3ccc(OC4CCN(C)CC4)cc3)nc1-2.Cl`, the Activity on Cytochrome P450 3A4 was found to be 63%. The molecule also came in with a Cmax in data set [1] of 600 nM. In addition, the Vd in data set [2] is 5.27 L/kg. For the same molecule, the half-life in [3] was 234 min; in data set [8], 114 min. The same molecule gave a bioavailability in data set [4] of 38%. The same molecule gave an exposure (AUC) in [5] of 2.51 µM·h. In [6], this molecule showed a solubility of 10000 µg/mL. The molecule also had a clearance in data set [7] of 43.7 mL/min/kg.

With `CN1CCN(c2ccc(Nc3ncc4c(n3)-c3c(c(C(N)=O)nn3C)C(C)(C)C4)cc2)CC1.Cl`, the Activity on Cytochrome P450 3A4 is given as 82%. Also, the fraction unbound in the data set filed under Homo sapiens was 0.01. In data set [6], this molecule came in with a solubility of 3400 µg/mL.

As for `CNC(=O)c1nn(C)c2c1C(C)(C)Cc1cnc(Nc3cccc(N(C)C)c3)nc1-2`, the half-maximal inhibitory concentration (IC50) in the data set on A2780 was determined as 3010 nM; against Aurora kinase A it was 1440 nM; in data set [9] it was 220 nM. Besides, in data set [10], the concentration in solution (solubility) came to 41 µM (≈ 16.6 µg/mL).

Turning to `CNC(=O)c1nn(C)c2c1C(C)(C)Cc1cnc(Nc3cccc(CN(C)C)c3)nc1-2`, the half-inhibitory concentration (IC50) in the data set with A2780 was 500 nM; at Aurora kinase A it was 2940 nM; in data set [9], 83 nM. The solubility in [10] came out at 193 µM (≈ 81 µg/mL).

In the case of `CNC(=O)c1nn(C)c2c1C(C)(C)Cc1cnc(Nc3cccc(OC4CCN(C)CC4)c3)nc1-2`, the 50% inhibitory concentration (IC50) in the data set on A2780 turned out to be 390 nM; against Aurora kinase A, 1580 nM; in data set [9] it was 47 nM. The same molecule showed a solubility in data set [10] of 160 µM (≈ 76.1 µg/mL).

In the case of `CNC(=O)c1nn(C)c2c1C(C)(C)Cc1cnc(Nc3ccc(N4CCN(C)CC4)cc3)nc1-2`, the result in data set [11], in data set [12], in data set [13] and in data set [14] was Active.

For the molecule `CNC(=O)c1nn(C)c2c1C(C)(C)Cc1cnc(Nc3ccc(N4CCN(C)CC4)cc3)nc1-2.Cl`, the Activity on Cytochrome P450 3A4 amounted to 85%; in the data set with Mus musculus, 36%. This molecule also displayed a peak concentration (Cmax) in data set [1] of 2350 nM. Further, the Vd in [2] came out at 4.82 L/kg. Besides, the half-life in data set [3] was 174 min; in data set [8], 156 min. Besides, the bioavailability in [4] came to 85%. The same molecule registered an AUC in data set [5] of 8.29 µM·h. Besides, in data set [6], the concentration in solution (solubility) was 10000 µg/mL. In data set [7], this molecule had a clearance of 31.2 mL/min/kg.

In the case of `CNC(=O)c1nn(C)c2c1C(C)(C)Cc1cnc(Nc3ccc(CN4CCOCC4)cc3)nc1-2`, the values for the IC50 (with A2780; against Aurora kinase A; in [9]) were 350 nM, 535 nM and 36 nM, respectively. The same molecule returned a solubility in data set [10] of 133 µM (≈ 61.4 µg/mL).

In the case of `CN1CCN(c2ccc(Nc3ncc4c(n3)-c3c(c(C(N)=O)nn3C)C(C)(C)C4)cc2)CC1`, the IC50 worked out at 50 nM in the data set with A2780, 582 nM on Aurora kinase A and 17 nM in data set [9]. Further, the concentration in solution in data set [10] (solubility) came to 98 µM (≈ 43.8 µg/mL).

In the case of `CNC(=O)c1nn(C)c2c1C(C)(C)Cc1cnc(Nc3ccc(CN4CCN(C)CC4)cc3)nc1-2.Cl`, at Cytochrome P450 3A4, the Activity stood at 50%. Besides, the Cmax in data set [1] stood at 770 nM. Besides, in data set [2], the Vd came to 3.23 L/kg. The results for the half-life in [3] and in [8] were 252 min and 108 min, respectively. In addition, the fraction unbound in the data set filed under Homo sapiens is 0.01. Moreover, the bioavailability in data set [4] turned out to be 42%. In data set [5], this molecule showed an AUC of 3.37 µM·h. The molecule further had a solubility in data set [6] of 10000 µg/mL. The same molecule gave a clearance in data set [7] of 31.6 mL/min/kg.

Turning to `CNC(=O)c1nn(C)c2c1C(C)(C)Cc1cnc(Nc3ccc(CN(C)C)cc3)nc1-2.Cl`, on Cytochrome P450 3A4, the Activity stood at 77%. This molecule also yielded a Cmax in [1] of 570 nM. The Vd in data set [2] is 4.04 L/kg. Moreover, the half-life is 204 min in data set [3] and 84 min in [8]. Also, the fraction unbound in the data set listed under Homo sapiens was 0.05. Also, the bioavailability in [4] amounted to 28%. The exposure (AUC) in data set [5] turned out to be 1.97 µM·h. Further, the solubility in [6] was determined as 10000 µg/mL. The molecule also showed a clearance in data set [7] of 53.3 mL/min/kg.

For `CN1CCN(c2cccc(Nc3ncc4c(n3)-c3c(c(C(N)=O)nn3C)CC4)c2)CC1`, the IC50 turned out to be 30 nM in the data set on A2780, 30 nM against Aurora kinase A and 1 nM in data set [9]. Further, the solubility in [10] was 47 µM (≈ 19.7 µg/mL).

Usually Cmax stands for the maximum level reached in the sampled fluid or tissue. What is called half-life is the time needed for the level to fall by half in the phase considered. As a reminder, the bioavailability is dose-corrected exposure relative to a reference, in per cent. As usually defined, the AUC is the area under the concentration-time curve, a measure of exposure. By solubility is commonly meant how much of the substance goes into solution per volume. The term clearance denotes the volume of plasma or blood freed of the substance per unit of time. The term IC50 denotes the midpoint of a concentration-inhibition curve.
